The results in this text go back to ChEMBL document CHEMBL4052826, “Design and Synthesis of Novel Reactive Oxygen Species Inducers for the Treatment of Pancreatic Ductal Adenocarcinoma” (J Med Chem, 2018).

The subject of series [1] is Mus musculus. Put plainly: Induction of unfolded protein response in tumor of NOD/SCID mouse xenografted with MIAPaCa2 cells assessed as upregulation of GRP78 expression at 5 mg/kg, ip administered 5 times a week until day 44 by Western blot method. The class given is functional, organism-based. The procedure, abridged: (§1)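 Dosed ip in 5% DMSO/60% propylene glycol/35% saline, five days on/two off, until day 44, versus vehicle. Tumor lysates immunoblotted with primary antibodies, Dylight 800 secondary, fluorescent scan.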
A general note: Immunoblotting shows a protein as a band on a membrane.

In the next series the test system is BXPC-3. Put plainly: Induction of reactive oxygen species generation in human BxPC3 cells assessed as upregulation of HO-1 expression at 2 uM after 4 to 24 hrs by Western blot analysis. The class given is functional, cell-based. The procedure, abridged: (§2)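 Immunoblotting. Cells (4×10^5) in 60 mm dishes were treated, lysed 30 min at 4°C and quantified by BCA. 40 μg protein was run on SDS-PAGE and transferred to PVDF. Primary antibodies (1:1000) incubated overnight at 4°C, then Dylight 800 secondary, with fluorescent scanning. Bands were normalized to GAPDH or actin loading controls. Mean ± SD, three independent experiments, Student's t-test.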

Series [2] relates to MIA PaCa-2. Put plainly: Induction of reactive oxygen species generation in human MIAPaCa2 cells at 1.1 to 10 uM after 24 hrs in presence of NAC by H2DCFDA reactivity assay. The class given is functional, cell-based. The procedure, abridged: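 H2DCFDA assay. Trypsinized MIA PaCa-2 cells in suspension were loaded with 20 μM H2DCFDA for 30 min at 37°C, washed and plated at 20,000/well. After 30 min they were treated with compound at 10, 3.3 or 1.1 μM. Fluorescence was read at 493/523 nm over time. DMSO basal and unstained controls were included. NAC pretreatment, where used, was 5 mM for 30 min. Duplicates, three independent experiments.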

A short description of series [3]: Cytotoxicity against HPDEC assessed as decrease in cell proliferation after 72 hrs by MTT assay. The class given is cell-based. Particulars: Homo sapiens. The procedure, abridged: (§3)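 MTT assay. Cells (3000–8000/well) attached overnight in RPMI1640 with 10% FBS; the GR line was kept with 200 nM gemcitabine. Serial dilutions (30 nM–10 μM for most lines) were applied for 72 h. MTT was added at a final 300 μg/mL for 3 h at 37°C, formazan was dissolved in DMSO and A570 read. Inhibition = (1 − OD treated/OD control) × 100. IC50 given as mean ± SD, three independent experiments.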

Series [4] has as its system MIA PaCa-2. Put plainly: Downregulation of Sp4 gene expression in human MIAPaCa2 cells at IC50 to 5 times IC50 after 4 hrs by Bru-seq analysis. The class given is functional, cell-based.
Series [5] can be described thus: Selectivity index, ratio of IC50 for HPDEC to IC50 for human MIAPaCa2 cells. The procedure, abridged: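 The measurement is MTT cytotoxicity (72 h) in HPV16-E6E7-immortalized HPDE cells and in MIA PaCa-2 cells, both grown in RPMI1640 with 10% FBS. Cells were seeded at 3000–8000/well and attached overnight, then treated with serial dilutions (30 nM–10 μM for most lines). MTT (300 μg/mL final) was added for 3 h at 37°C, formazan was dissolved in DMSO and A570 was read. IC50s are mean ± SD of three experiments; the index is their ratio.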

The next series has as its system PANC-1. In words: Cytotoxicity against human PANC1 cells assessed as decrease in cell proliferation after 72 hrs by MTT assay. The class given is functional, cell-based. The note with it: PANC-1, 72 h. The procedure, abridged:
as §3

In series [6] the test system is MIA PaCa-2. In words: Cytotoxicity against gemcitabine-resistant human MIAPaCa2 cells assessed as decrease in cell proliferation after 72 hrs by MTT assay. The class given is functional, cell-based. The procedure, abridged:
as §3
On the technique in general: Formazan colour is commonly taken as a measure of viable cells.

For series [7], the system named is Mus musculus. Put plainly: Toxicity in NOD/SCID mouse xenografted with human MIAPaCa2 cells assessed as microscopic changes in pancreas at 5 mg/kg, ip administered 5 times a week until day 44 by hematoxylin and eosin staining-based inverted microscopic method. The class given is organism-based. The note with it: in vivo. The essentials:
(§4)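 Necropsy after the 44-day ip course in MIA PaCa-2 xenograft-bearing NOD/SCID mice: heart, kidney, liver, lung, spleen and pancreas fixed in 10% neutral buffered formalin, paraffin-embedded, sectioned and stained with hematoxylin and eosin. Sections examined by inverted microscope at 20X, compared with vehicle-treated animals.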
On the technique in general: A xenograft is tissue or cells of one species grown in another, often human tumour cells in immunodeficient mice.

Series [8] relates to MIA PaCa-2. In words: Antitumor activity against human MIAPaCa2 cells xenografted in NOD/SCID mouse assessed as tumor volume at 5 mg/kg, ip administered 5 times a week for 48 days (reference value: 1503 +/- 189 mm'3). The class given is functional. The essentials:
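MIA PaCa-2 subcutaneous xenografts in NOD/SCID mice, randomized at 75 mm3. Test agent was given at 5 mg/kg five times a week. Gemcitabine was given at 15 mg/kg either once weekly for 48 days or twice weekly for 15 days. Groups were n=3–4. Tumor volume was measured by caliper, given as mean ± SEM, and compared by unpaired t test.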

The test system of series [9] is Mus musculus. In words: Induction of unfolded protein response in tumor of NOD/SCID mouse xenografted with MIAPaCa2 cells assessed as upregulation of CHOP expression at 5 mg/kg, ip administered 5 times a week until day 44 by Western blot method. The class given is functional, organism-based. The essentials: as §1
The subject of series [10] is MIA PaCa-2. In words: Antiproliferative activity against human MIAPaCa2 cells xenografted in NOD/SCID mouse at 5 mg/kg, ip administered 5 times a week until day 44 by ki67 staining-based assay. The class given is functional, organism-based.
Series [11] deals with Mus musculus. Put plainly: Toxicity in NOD/SCID mouse xenografted with human MIAPaCa2 cells assessed as microscopic changes in kidney at 5 mg/kg, ip administered 5 times a week until day 44 by hematoxylin and eosin staining-based inverted microscopic method. Particulars: in vivo. The class given is organism-based. The procedure, abridged: as §4
For series [12], the system named is Mus musculus. In words: Induction of reactive oxygen species generation in tumor of NOD/SCID mouse xenografted with MIAPaCa2 cells assessed as upregulation of HO-1 expression at 5 mg/kg, ip administered 5 times a week until day 44 by Western blot method. The class given is functional, organism-based.
Series [13] relates to MIA PaCa-2. Put plainly: Induction of reactive oxygen species generation in human MIAPaCa2 cells assessed as upregulation of NQO1 gene expression after 4 hrs by Bru-seq analysis. The class given is functional, cell-based.
In series [14] the test system is MIA PaCa-2. Put plainly: Inhibition of mtDNA transcription from LSP promoter in human MIAPaCa2 cells at 5 times IC50 after 4 hrs by Bru-seq analysis. The class given is functional, cell-based. The procedure, abridged:
(§5)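 Nascent RNA sequencing (Bru-seq): 4×10^6 MIA PaCa-2 cells seeded in 10 cm dishes, treated next day for 4 h with drug or DMSO. Bromouridine (2 mM final) added for the last 30 min. Total RNA taken in TRIZOL; labeled RNA immunocaptured, converted to cDNA libraries and deep sequenced. Signal compared with DMSO-treated cells.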

The subject of series [15] is MIA PaCa-2. In words: Inhibition of mtDNA transcription from HSP2 promoter in human MIAPaCa2 cells at 5 times IC50 after 4 hrs by Bru-seq analysis. The class given is functional, cell-based. The essentials: as §5
The subject of series [16] is MIA PaCa-2. Put plainly: Cytotoxicity against human MIAPaCa2 cells assessed as decrease in cell proliferation after 72 hrs by MTT assay. The class given is functional, cell-based. The procedure, abridged:
as §3

Series [17] has as its system MIA PaCa-2. Put plainly: Cytotoxicity against human MIAPaCa2 cells assessed as decrease in cell proliferation after 72 hrs in presence of NAC by MTT assay. The class given is functional, cell-based. The procedure, abridged:
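MIA PaCa-2 cells were treated for 72 h with compound in the presence of 5 mM NAC. Viability was read by MTT (final 300 μg/mL, 3 h, A570). Mean ± SD of three independent experiments.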

In series [18] the test system is MIA PaCa-2. In words: Induction of reactive oxygen species generation in human MIAPaCa2 cells assessed as upregulation of NQO1 expression at 2 uM after 4 to 24 hrs by Western blot analysis. The class given is functional, cell-based. The procedure, abridged: as §2

Active and inactive are the calls of the source. No cut-off for these calls is given here.

As usually defined, the IC50 is the concentration that inhibits the measured activity by half. Take `O=C1C(Nc2ccc(-c3ccccc3)cc2)=CC(=O)c2ncncc21`: the result with Mus musculus [1], in the series with BXPC-3, with Mus musculus [9], with MIA PaCa-2 [10] and in the series with Mus musculus [12] was Active. The result with MIA PaCa-2 [2], with MIA PaCa-2 [4], with MIA PaCa-2 [17] and with MIA PaCa-2 [18] was inactive. Moreover, the IC50 turned out to be 2700 nM in [3]; 400 nM in the series with PANC-1; 1000 nM in the series with MIA PaCa-2 [6] (MIA PaCa-2, 72 h); 900 nM in the series on MIA PaCa-2 [16] (MIA PaCa-2, 72 h). In series [5], the “Ratio IC50” value is listed as 3. Besides, the Activity entry is “Dose-dependent effect” in the series with MIA PaCa-2 [6]; “Non-Toxic” in the series on Mus musculus [7]; 248 mm3 in the series on MIA PaCa-2 [8]; “Non-Toxic” in the series with Mus musculus [11]; “Dose-dependent effect” in the series on MIA PaCa-2 [13]; “Dose-dependent effect” in the series on MIA PaCa-2 [16]. Also, the inhibition result in the series on MIA PaCa-2 [14] and with MIA PaCa-2 [15] was “Active” in each case.
